Assay results taken from ChEMBL document CHEMBL2021901, “Antibacterial acylphloroglucinols from Hypericum olympicum” (2012).
In brackets after ≈: the same amount, converted by molar mass.

Columns and labels:
[1] = tested on: Staphylococcus aureus; experiment: Antibacterial activity against Staphylococcus aureus RN4220 overexpressing MsrA macrolide efflux protein after 24 hrs; assay type: functional; conditions: RN4220, 24 h
Method in brief: (§1)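 Strains grown on nutrient agar for 24 h at 37 °C before testing. Broth microdilution MIC used an inoculum of 5 × 10⁵ CFU, prepared in normal saline (9 g/L) against a 0.5 McFarland standard. Plates were incubated at 37 °C, then MTT (5 mg/mL methanolic stock) was added for 20 min. Growth was scored by colour change.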

[2] = tested on: Mycolicibacterium smegmatis; experiment: Antimycobacterial activity against Mycobacterium smegmatis MC2 2700 expressing Mycobacterium tuberculosis fatty acid synthase 1 gene after 72 hrs by MTT assay; assay type: functional; conditions: MC2 2700, 72 h
Method in brief: (§2)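 Mycobacteria were grown on Columbia agar with 7% defibrinated horse blood, subcultured, and incubated 72 h at 37 °C before the assay. Broth microdilution MIC used an inoculum of 5 × 10⁵ CFU in normal saline, set against a 0.5 McFarland standard. Plates were incubated at 37 °C, then MTT (5 mg/mL methanolic stock) was added for 20 min. Growth was read by colour change.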

[3] = tested on: Mycolicibacterium smegmatis; experiment: Antimycobacterial activity against Mycobacterium smegmatis ATCC 14468 after 72 hrs by MTT assay; assay type: functional; conditions: ATCC 14468, 72 h; method in brief: as §2
[4] = tested on: Mycolicibacterium phlei; experiment: Antimycobacterial activity against Mycobacterium phlei ATCC 11758 after 72 hrs by MTT assay; assay type: functional; conditions: ATCC 11758, 72 h
Method in brief: (§3)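 Mycobacterium strains were subcultured on Columbia agar with 7% defibrinated horse blood at 37 °C for 72 h before assay. The inoculum was 5 × 10⁵ CFU in normal saline (9 g/L), set against a 0.5 McFarland standard. Microtiter plates were incubated at 37 °C. MIC was read after adding MTT (5 mg/mL methanolic stock) for 20 min, with growth shown by colour change.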

[5] = tested on: Mycolicibacterium fortuitum; experiment: Antimycobacterial activity against Mycobacterium fortuitum ATCC 6841 after 72 hrs by MTT assay; assay type: functional; conditions: ATCC 6841, 72 h; method in brief: as §3
[6] = tested on: Pseudomonas aeruginosa; experiment: […] activity against Pseudomonas aeruginosa K767 after 24 hrs; assay type: functional; conditions: K767, 24 h; method in brief: as §1
[7] = tested on: Staphylococcus aureus; experiment: Antibacterial activity against Staphylococcus aureus ATCC 25923 after 24 hrs; assay type: functional; conditions: ATCC 25923, 24 h; method in brief: as §1
[8] = tested on: Staphylococcus aureus; experiment: Antibacterial activity against Staphylococcus aureus SA-1199B overexpressing NorA MDR efflux pump after 24 hrs; assay type: functional; method in brief: as §1
[9] = tested on: Pseudomonas aeruginosa; experiment: […] activity against Pseudomonas aeruginosa K1119 after 24 hrs; assay type: functional; conditions: K1119, 24 h; method in brief: as §1
[10] = tested on: Salmonella typhimurium; experiment: […] activity against Salmonella enterica serovar Typhimurium L354 after 24 hrs; assay type: functional, Salmonella enterica subsp. enterica serovar Typhimurium; conditions: L354, 24 h
Method in brief: (§4)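 The microdilution inoculum was 5 × 10⁵ CFU in normal saline (9 g/L), matched to a 0.5 McFarland standard. Plates were incubated at 37 °C. MTT (5 mg/mL methanolic stock) was added for 20 min, and colour change indicated growth for the MIC readout.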

[11] = tested on: Staphylococcus aureus; experiment: Antibacterial activity against Staphylococcus aureus EMRSA-15 after 24 hrs; assay type: functional; conditions: EMRSA-15, 24 h; method in brief: as §1
[12] = tested on: Staphylococcus aureus; experiment: Antibacterial activity against Staphylococcus aureus EMRSA-16 after 24 hrs; assay type: functional; conditions: EMRSA-16, 24 h; method in brief: as §1
[13] = tested on: Salmonella typhimurium; experiment: […] activity against Salmonella enterica serovar Typhimurium L10 after 24 hrs; assay type: functional, Salmonella enterica subsp. enterica serovar Typhimurium; conditions: L10, 24 h; method in brief: as §4
[14] = tested on: Staphylococcus aureus; experiment: Antibacterial activity against Staphylococcus aureus XU212 overexpressing TetK tetracycline efflux pump after 24 hrs; assay type: functional; conditions: XU212, 24 h; method in brief: as §1

Structure (SMILES) | MIC [1] | MIC [2] [µM] | MIC [3] [µM] | MIC [4] [µM] | MIC [5] [µM] | MIC [6] [µM] | MIC [7] | MIC [8] | MIC [9] [µM] | MIC [10] [µM] | MIC [11] | MIC [12] | MIC [13] [µM] | MIC [14]
CC[C@H]1OC(=O)[C@H](C)[C@@H](O[C@H]2C[C@@](C)(OC)[C@@H](O)[C@H](C)O2)[C@H](C)[C@@H](O[C@@H]2O[C@H](C)C[C@H](N(C)C)[C@H]2O)[C@](C)(O)C[C@@H](C)C(=O)[C@H](C)[C@@H](O)[C@]1(C)O [ERYTHROMYCIN] | 349 µM |  |  |  |  |  |  |  |  |  |  |  |  | 
CC[C@@H](CO)NCCN[C@@H](CC)CO [ETHAMBUTOL] |  | 2.4 (≈ 0.49 µg/mL) | 2.4 (≈ 0.49 µg/mL) | 2.4 (≈ 0.49 µg/mL) | 2.4 (≈ 0.49 µg/mL) |  |  |  |  |  |  |  |  | 
NNC(=O)c1ccncc1 [ISONIAZID] |  | 14.6 (≈ 2 µg/mL) | 14.6 (≈ 2 µg/mL) | 14.6 (≈ 2 µg/mL) | 29.2 (≈ 4 µg/mL) |  |  |  |  |  |  |  |  | 
CCn1cc(C(=O)O)c(=O)c2cc(F)c(N3CCNCC3)cc21 [NORFLOXACIN] |  |  |  |  |  | 6.2 (≈ 1.98 µg/mL) | 3.1 µM | 100 µM | 6.2 (≈ 1.98 µg/mL) |  |  |  |  | 
CC[C@H](C)C(=O)c1c(O)cc(O)cc1OC/C=C(\C)CCC=C(C)C [OLYMPICIN A] | 2.9 µM | 11.6 (≈ 4.02 µg/mL) | 11.6 (≈ 4.02 µg/mL) | 11.6 (≈ 4.02 µg/mL) | 23.2 (≈ 8.04 µg/mL) | > 1000 | 2.9 µM | 2.9 µM | > 1000 | > 1000 | 1.45 µM | 2.9 µM | > 1000 | 2.9 µM
CC[C@H](C)C(=O)c1c(O)cc(O)cc1OC/C=C(\C)C/C=C/C(C)(C)O [OLYMPICIN B] | 64 µg/mL |  |  |  |  |  | 64 µg/mL | 64 µg/mL |  |  | 64 µg/mL | 64 µg/mL |  | 64 µg/mL
C=C(C)C(O)CC/C(C)=C/COc1cc(O)cc(O)c1C(=O)C(C)CC (stereo unspecified) [OLYMPICIN C] | 64 µg/mL |  |  |  |  |  | 64 µg/mL | 64 µg/mL |  |  | 64 µg/mL | 64 µg/mL |  | 64 µg/mL
C=C(C)C(CC/C(C)=C/COc1cc(O)cc(O)c1C(=O)C(C)CC)OO (stereo unspecified) [OLYMPICIN D] | 64 µg/mL |  |  |  |  |  | 64 µg/mL | 64 µg/mL |  |  | 64 µg/mL | 64 µg/mL |  | 64 µg/mL
CCC(C)C(=O)c1c(O)cc(O)cc1OC/C=C(\C)CCC1OC1(C)C (stereo unspecified) [OLYMPICIN E] | 64 µg/mL |  |  |  |  |  | 64 µg/mL | 64 µg/mL |  |  | 64 µg/mL | 64 µg/mL |  | 64 µg/mL
Cc1onc(-c2ccccc2)c1C(=O)N[C@@H]1C(=O)N2[C@@H]1SC(C)(C)[C@@H]2C(=O)O [OXACILLIN] |  |  |  |  |  |  |  |  |  |  | 79 µM | 1280 µM |  | 
CN(C)[C@@H]1C(O)=C(C(N)=O)C(=O)[C@@]2(O)C(O)=C3C(=O)c4c(O)cccc4[C@@](C)(O)[C@H]3C[C@@H]12 [TETRACYCLINE] |  |  |  |  |  |  |  |  |  | 2.3 (≈ 1.02 µg/mL) |  |  | 2.3 (≈ 1.02 µg/mL) | 288 µM
